{"data": "Measurements pooled from the literature", "observed": "cell growth or viability", "note": "Protocols differ between the studies behind these lines."}
{"Compound": "CC(c1ccccc1)n1nc(-c2ccc(CO)o2)c2ccccc21 (stereo not drawn)", "cell line": "RBE", "technique": "ATP luminescence", "IC50": "4.17 µM"}
{"Compound": "CCc1nc(C(N)=O)c(Nc2ccc(N3CCC(N4CCN(C)CC4)CC3)c(OC)c2)nc1NC1CCOCC1", "cell line": "MV4-11", "technique": "resazurin", "IC50": "0.025 µM"}
{"Compound": "Cc1nc2ccc(-c3ccc(OCc4ccccc4)c(F)c3)cc2c(O)c1C(=O)O", "cell line": "MDA-MB-468", "technique": "MTT", "time": "48 h", "IC50": "≥ 100 µM"}
{"Compound": "CN1CCC(NC2CCc3[nH]c4c(C(N)=O)ccc(-c5ccccc5Cl)c4c3C2)CC1 (stereo not drawn)", "cell line": "RBE", "time": "96 h", "IC50": "0.00146 µM"}
{"Compound": "OC1CCN(c2ccc(/C=N/NC(=S)Nc3ccc(F)cc3)cc2)CC1", "cell line": "BEAS-2B", "technique": "MTT", "time": "24 h", "IC50": "29.1 µM"}
{"Compound": "c1ccc(-c2noc(-c3nn(Cc4ccncc4)c4ccccc34)n2)cc1", "cell line": "human Fibroblast", "time": "48 h", "IC50": "51.4 µM"}
{"Compound": "CC(=O)ON=C1C=CC(=C(C#N)c2ccccc2)C=C1", "cell line": "human Fibroblast", "technique": "MTT", "time": "72 h", "IC50": "19.6 µg/mL"}
{"Compound": "OCc1ccc(-c2nn(Cc3ccccc3)c3ccc(F)cc23)o1", "cell line": "RBE", "technique": "ATP luminescence", "IC50": "0.977 µM"}
{"Compound": "CCOC(=O)c1c(C)nc2ccc(-c3cccc(F)c3)cc2c1O", "cell line": "MDA-MB-468", "technique": "MTT", "time": "48 h", "IC50": "4 µM"}
{"Compound": "Cc1cccc(C)c1NC(=S)N/N=C/c1ccc(N2CCC(O)CC2)cc1", "cell line": "BEAS-2B", "technique": "MTT", "time": "24 h", "IC50": "12.7 µM"}
{"Compound": "C/C(=N\\C1CCCCC1/N=C(\\C)c1c(O)c2ccccc2oc1=O)c1c(O)c2ccccc2oc1=O (stereo not drawn)", "cell line": "BEAS-2B", "technique": "MTT", "time": "48 h", "IC50": "5.46 µM"}
{"Compound": "COc1ncccc1Cn1nc(-c2ccc(CO)o2)c2ccccc21", "cell line": "RBE", "technique": "ATP luminescence", "IC50": "0.229 µM"}
{"Compound": "COc1ccc2c(-c3ncc(-c4ccccc4)o3)nn(Cc3ccccc3)c2c1", "cell line": "human Fibroblast", "time": "48 h", "IC50": "89.9 µM"}
{"Compound": "OCc1ccc(-c2nn(Cc3ccccc3)c3ccccc23)o1", "cell line": "RBE", "technique": "ATP luminescence", "IC50": "0.692 µM"}
{"Compound": "Clc1ccc(Cn2nc(-c3nc(-c4ccccc4)no3)c3ccccc32)c(Cl)c1", "cell line": "human Fibroblast", "time": "48 h", "IC50": "164 µM"}
{"Compound": "C/C(=N\\CCNCCNCC/N=C(\\C)c1c(O)c2ccccc2oc1=O)c1c(O)c2ccccc2oc1=O", "cell line": "BEAS-2B", "technique": "MTT", "time": "48 h", "IC50": "4.11 µM"}
{"Compound": "OCc1ccc(-c2nn(-c3ccccc3)c3ccccc23)o1", "cell line": "RBE", "technique": "ATP luminescence", "IC50": "4.27 µM"}
{"Compound": "CC(=O)N1CCC(Nc2cc(C(=O)NC[C@H](O)CN3CCc4ccccc4C3)ncn2)CC1", "cell line": "MDA-MB-435S", "technique": "CCK-8", "time": "72 h", "IC50": "> 100 µM"}
{"Compound": "CC(O)c1ccc(-c2nn(Cc3ccccc3)c3ccccc23)o1 (stereo not drawn)", "cell line": "RBE", "technique": "ATP luminescence", "IC50": "6.92 µM"}
{"Compound": "Fc1ccc2c(-c3nnc(Cc4ccccc4)s3)nn(Cc3ccc(Cl)cc3Cl)c2c1", "cell line": "human Fibroblast", "time": "48 h", "IC50": "191 µM"}
{"Compound": "CCOC(=O)c1c(C)nc2ccc(-c3ccc(F)c(F)c3)cc2c1O", "cell line": "MDA-MB-468", "technique": "MTT", "time": "48 h", "IC50": "4 µM"}
